Laboratory results: ChEMBL document CHEMBL4613248, “Twelfth-Position Deuteration of Nevirapine Reduces 12-Hydroxy-Nevirapine Formation and Nevirapine-Induced Hepatocyte Death” (J Med Chem, 2020)

Experiments:
Hepatocyte = experiment: Induction of change in SARNP protein expression in human primary hepatocytes at 10 uM incubated for 48 hrs by relative-quantitation label-free proteomics analysis relative to NVP; assay type: cell-based
Outline: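 Cryoplateable pooled human hepatocytes (10 mixed-sex donors per pool; three pools), adhered overnight, then given fresh medium containing compound (10 μM), NVP (10 μM) or vehicle (0.1% DMSO) for 48 h. Lysate reduced (DTT) and alkylated (iodoacetamide), acetone-precipitated and digested with trypsin. Label-free Top10 nanoLC-MS with precursor ion area quantitation; unpaired t test P values, Cohen's d effect size.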

Cytochrome P450 = experiment: Drug metabolism in human liver microsomes assessed as Cytochrome P450-mediated formation of 12-OHNVP by measuring Kcat/Km ratio in presence of NADPH regenerating reagents by uHPLC-MS/MS analysis
Outline: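 Pooled human liver microsomes (2.5 mg/mL) in potassium phosphate; substrate (1–400 μM) prewarmed 5 min at 37 °C with NADPH-regenerating system, started with microsomes, 30 min at 37 °C. 12-OH product quantified by uHPLC-MS/MS Orbitrap against 12-OHNVP standard curve made in microsomes without NADPH. Kcat/Km taken as slope of linear rate vs substrate fit at nonsaturating 0–50 μM.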

`[2H]C([2H])([2H])c1ccnc2c1NC(=O)c1cccnc1N2C1CC1` was tested, and the “fold change (FC)” value (Hepatocyte) was -1.65 and the Kcat/Km (Cytochrome P450) was 0.153 M⁻¹ s⁻¹.
